Screens from PubChem.
PAFAH1B2 FP inh: PAFAH1B2 (human) inhibition. P68402. recombinant PAFAH1B2, FP-rhodamine activity probe, fluorescence polarization. inhibition, % at 3.39 µM. actives 1.2% (n = 340,000);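 active = inhibition above the mean of all tested compounds plus 3 SD, cut at about 24% in these data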;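 also: 0% = enzyme with DMSO and 100% = wells lacking PAFAH1B2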
Target sequence (P68402 whole entry, looked up): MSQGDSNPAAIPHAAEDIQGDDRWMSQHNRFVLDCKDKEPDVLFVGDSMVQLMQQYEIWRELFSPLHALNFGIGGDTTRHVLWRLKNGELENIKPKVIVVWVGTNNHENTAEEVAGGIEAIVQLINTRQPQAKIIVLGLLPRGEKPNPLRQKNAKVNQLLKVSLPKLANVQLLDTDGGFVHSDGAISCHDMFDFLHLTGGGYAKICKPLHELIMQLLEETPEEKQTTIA
IMP-1 inh: blocks Pseudomonas aeruginosa IMP-1 metallo-beta-lactamase; purified IMP-1, nitrocefin hydrolysis, epi-absorbance fluorescence; inhibition, % at 5.6 µM; actives 0.45% (n = 290,000); AID 1556;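 active = inhibition above the mean plus 3 SD of all compounds in the same screening run, cut at about 4.5% in these data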;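 also: 0% = IMP-1 with DMSO and 100% = DMSO wells lacking enzyme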
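Assay system: purified IMP-1; Quantity: IMP-1 0.2 nM before substrate addition; Medium: HEPES buffer pH 7.1 with ZnSO4 and Brij 35; Incubation: 15 min enzyme–compound preincubation, then 25 min nitrocefin reaction, 25 °C; Signal: fluorescence quenching readout, ex 480/em 530 nm; Controls: DMSO with and without IMP-1; Repeats: singlicate testing.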
PAFAH1B3 inh: blocks human PAF acetylhydrolase 1B catalytic subunit 3 | Q15102 | recombinant PAFAH1B3, FP-rhodamine probe, fluorescence polarization | inhibition, % at 3.39 µM | actives 0.28% (n = 340,000) | AID 492972;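 active = inhibition above the screen-wide average of all tested compounds plus 3 SD, cut at about 25% in these data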;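 also: 0% = enzyme with DMSO only and 100% = wells lacking PAFAH1B3 protein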
Target sequence (Q15102 whole entry, looked up): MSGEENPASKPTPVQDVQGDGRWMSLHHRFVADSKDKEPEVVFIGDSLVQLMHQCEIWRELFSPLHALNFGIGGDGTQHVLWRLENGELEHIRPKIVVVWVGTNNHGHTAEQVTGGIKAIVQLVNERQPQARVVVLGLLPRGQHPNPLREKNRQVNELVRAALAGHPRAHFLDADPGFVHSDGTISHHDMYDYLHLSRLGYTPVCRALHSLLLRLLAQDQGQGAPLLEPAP
VIM-2 inh: inhibitors of Pseudomonas aeruginosa VIM-2 metallo-beta-lactamase; inhibition, % at 5.6 µM; purified VIM-2, nitrocefin hydrolysis, epi-absorbance fluorescence; actives 0.89% (n = 290,000);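 active = inhibition above the mean of all tested compounds plus 3 SD, cutoff set per screening run, cut at about 7.5% in these data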;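 also: red hydrolysis product quenches plate fluorescence so inhibitors raise well fluorescence; 0% = enzyme with DMSO and 100% = DMSO without enzyme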
pPAFAH inh: pPAFAH (human) enzyme inhibition. AID 463082. actives 1.5% (n = 330,000). inhibition, % at 3.39 µM. recombinant pPAFAH, FP-rhodamine probe fluorescence polarization. Q13093;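 active = inhibition above the mean inhibition across the screen plus 3 SD, cut at about 25% in these data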;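 also: inhibitors block binding of the rhodamine activity-based probe so polarization drops; 0% = enzyme with DMSO and 100% = wells lacking pPAFAH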
PAFAH2 inh: inhibitors of human PAFAH2; recombinant PAFAH2, FP-rhodamine activity probe, fluorescence polarization; inhibition, % at 3.39 µM; actives 0.99% (n = 340,000); Q99487;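 active = inhibition above the mean over all tested compounds plus 3 SD, cut at about 30% in these data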;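 also: inhibitors block probe labeling of enzyme so polarization drops; 0% = enzyme with DMSO and 100% = wells lacking PAFAH2 protein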
The depositor's hits bear a star. Shown are actives, neighbours in structure and some others; about 3.6% of the full set was active somewhere.

What do the screens show for `COc1ccc(-n2c(-c3ccco3)n[nH]c2=S)cc1`?
PAFAH1B2 FP inh: 2; IMP-1 inh: -4; PAFAH1B3 inh: 1; VIM-2 inh: 2; pPAFAH inh: 4; PAFAH2 inh: -1

What do the screens show for `Cc1cc(C)nc(N2C(=O)CC(C(C)c3ccccc3)C2=O)n1` (configuration not stated)?
PAFAH1B2 FP inh: 1; IMP-1 inh: 9.3*; PAFAH1B3 inh: 6; VIM-2 inh: -1; pPAFAH inh: 7; PAFAH2 inh: 3

How did CC1CCN(S(=O)(=O)c2ccc(NC(=O)C3CC3)cc2)CC1 do in these assays?
PAFAH1B2 FP inh: 25*; IMP-1 inh: -1; PAFAH1B3 inh: 0; VIM-2 inh: 0; pPAFAH inh: 5; PAFAH2 inh: -5

Results for CC(=O)Nc1ccc(N/C=C/C(=O)c2ccco2)cc1 ?
PAFAH1B2 FP inh: 3; IMP-1 inh: -2; PAFAH1B3 inh: -4; VIM-2 inh: -2; pPAFAH inh: 3; PAFAH2 inh: -4

Results for Cc1ccc(N2C=Nc3ccc(C)c4nc(C)cc2c34)cc1 ?
PAFAH1B2 FP inh: 5; IMP-1 inh: -1; PAFAH1B3 inh: 0; VIM-2 inh: 11*; pPAFAH inh: 9; PAFAH2 inh: -4

Results for O=C(OCC(=O)N1CCN(c2ccc(F)cc2)CC1)c1cnc2ccccc2n1 ?
PAFAH1B2 FP inh: 1; PAFAH1B3 inh: 1; pPAFAH inh: 1; PAFAH2 inh: 3

How did O=C(CCc1nc2sc3c(c2c(=O)[nH]1)CCCC3)NCCOc1ccccc1 do in these assays?
PAFAH1B2 FP inh: 10; PAFAH1B3 inh: 0; pPAFAH inh: 14; PAFAH2 inh: 1

What do the screens show for `COc1ccc(CC(=O)Nc2cc(S(C)(=O)=O)ccc2Cl)cc1S(=O)(=O)N1CCOCC1`?
PAFAH1B2 FP inh: -2; PAFAH1B3 inh: 5; PAFAH2 inh: 3

What do the screens show for `CC1CCCCC1NC(=O)COC(=O)c1ccc2ccccc2n1` (configuration not stated)?
PAFAH1B2 FP inh: 2; IMP-1 inh: -2; PAFAH1B3 inh: 4; VIM-2 inh: -3; pPAFAH inh: 27*; PAFAH2 inh: 13

What do the screens show for `COc1ccccc1CCNC(=O)c1cccc(S(=O)(=O)N2CCc3ccccc3C2)c1`?
PAFAH1B2 FP inh: -1; PAFAH1B3 inh: 3; pPAFAH inh: 0; PAFAH2 inh: 10

Results for O=C(CCSc1ccc(Cl)cc1)c1ccco1 ?
PAFAH1B2 FP inh: 28*; IMP-1 inh: -2; PAFAH1B3 inh: -1; VIM-2 inh: 1; pPAFAH inh: 4; PAFAH2 inh: 3

Results for CCCn1ncc(CN2CCC(C(=O)Nc3cccc(-c4cccc(F)c4)c3)CC2)c1C ?
PAFAH1B2 FP inh: 3; IMP-1 inh: 2; PAFAH1B3 inh: 5; VIM-2 inh: 4; pPAFAH inh: 1; PAFAH2 inh: 0

What do the screens show for `COc1cc(Cl)c(C)cc1NCC(=O)Nc1cccc(S(=O)(=O)N2CCCC2)c1`?
PAFAH1B2 FP inh: 5; PAFAH1B3 inh: -4; pPAFAH inh: 1; PAFAH2 inh: 2

What do the screens show for `CCCn1ncc(CN2CCC(n3nccc3NC(=O)c3ccccc3Cl)CC2)c1C`?
PAFAH1B2 FP inh: -1; IMP-1 inh: 1; PAFAH1B3 inh: 10; VIM-2 inh: -1; pPAFAH inh: -4; PAFAH2 inh: -3

Results for COc1ccc(CN(C)CC(=O)NCC(=O)Nc2c(C)cccc2C)cc1 ?
PAFAH1B2 FP inh: 0; PAFAH1B3 inh: 7; pPAFAH inh: -9; PAFAH2 inh: -1

Results for Cc1ccc(NC(=O)OCCN2CCN(S(=O)(=O)c3ccc(C)cc3)CCC2=O)cc1 ?
PAFAH1B2 FP inh: 29*; IMP-1 inh: -4; PAFAH1B3 inh: 9; VIM-2 inh: -3; pPAFAH inh: 11; PAFAH2 inh: 3

Results for O=C(CN(Cc1ccccc1)S(=O)(=O)c1ccc2c(c1)OCCO2)N/N=C/c1ccc(F)cc1 ?
PAFAH1B2 FP inh: -1; IMP-1 inh: -3; PAFAH1B3 inh: 3; VIM-2 inh: -3; pPAFAH inh: 33*; PAFAH2 inh: -5

How did Cc1ccccc1NC(=O)CC1C(=O)Nc2ccccc2N1CC(=O)N(C)C1CCS(=O)(=O)C1 (configuration not stated) do in these assays?
PAFAH1B2 FP inh: 2; PAFAH1B3 inh: 0; pPAFAH inh: 2; PAFAH2 inh: 1
